CAL PDZ FP-1: CAL PDZ (human) peptide binding inhibition. 0.92% of 300,000 active. Q9HD26. purified CAL PDZ, TMR-peptide fluorescence polarization, 1 h. AID 602252. inhibition, % at 24.9 µM;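 active means mean inhibition of at least 30% with at least half of replicates also reaching 30%; inconclusive means no clear call, values can overlap the other calls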;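 further: 0% = DMSO neutral control and 100% = excess unlabeled competitor peptide PRC23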
DYRK1A inh: Dyrk1A (rat) kinase inhibition | Q63470 | ADP-Glo luminescence, NFATc1 peptide | inhibition, % at 12.5 µM | 0.43% of 310,000 active; in the data active means inhibition above about 50%;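 further: plate controls were vehicle with enzyme for no effect and no enzyme for full effect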
CAL PDZ FP-2: blocks peptide binding to human CAL PDZ domain; Q9HD26; purified CAL PDZ, TMR-peptide fluorescence polarization, 1 h; inhibition, % at 20 µM; 0.02% of 330,000 active; AID 504414;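 active means highest replicate inhibition of at least 40%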;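 further: plate controls were DMSO neutral control wells for no effect and unlabeled competitor peptide control wells for full effect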
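Material: tagged CAL PDZ protein CerCALP, purified; buffer or medium: sodium phosphate/NaCl buffer pH 7.4 with TCEP, IgG, Thesit; also added: fluorescent TMR peptide probe; schedule: 1 h incubation at room temperature before polarization reading; technique: fluorescence polarization from S- and P-plane intensities, G-factor corrected; control set: unlabelled peptide and DMSO controls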
Rtt109 Vps75: blocks Candida albicans Rtt109/Vps75 acetyltransferase activity; AID 540336; inhibition, % at 34.9 µM; purified Rtt109/Vps75, ThioGlo CoA-SH fluorescence, 4 h; 0.16% of 330,000 active; Q5AAJ8;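 active means inhibition of at least 50% in every replicate; inconclusive means best replicate reaches 50% inhibition but some replicates fall short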
ALR H2O2 inh: inhibitors of human sulfhydryl oxidase ALR | P55789 | purified ALR, DTT oxidation, H2O2 HRP-luminol luminescence | inhibition, % (test concentration not listed) | 3.8% of 290,000 active | AID 485317;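 active means mean replicate inhibition above about 79%, with every replicate also reaching it, limit read from the data; inconclusive means only one of the two criteria met; inactive means mean below limit and not every replicate reaching it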
Target sequence (P55789 whole entry, looked up): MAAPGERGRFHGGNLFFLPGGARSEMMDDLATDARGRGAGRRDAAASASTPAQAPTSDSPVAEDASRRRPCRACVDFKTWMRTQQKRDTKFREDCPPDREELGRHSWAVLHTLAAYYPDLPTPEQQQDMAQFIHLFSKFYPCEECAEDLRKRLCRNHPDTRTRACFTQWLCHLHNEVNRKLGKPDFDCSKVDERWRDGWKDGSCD
Numbers without * were called inactive. This is a sample that favours compounds with a hit; in the whole collection about 4.3% have one here.

What do the screens show for `O=c1[nH]c(=O)n(-c2ccc(F)cc2)c(O)c1/C=C1\C=Nc2ccccc21`?
CAL PDZ FP-1: 12.7; DYRK1A inh: 9.0; CAL PDZ FP-2: 0.3; Rtt109 Vps75: -8.9; ALR H2O2 inh: 1.0

How did O=c1[nH]c(=O)n(CCC2=CCCCC2)c(O)c1/C=N/Nc1cccc2ccccc12 do in these assays?
CAL PDZ FP-1: 1.7; DYRK1A inh: -4.7; CAL PDZ FP-2: -4.1; Rtt109 Vps75: 6.8; ALR H2O2 inh: 3.2

How did CSc1ncc(/C=C2/C(=O)NC(=O)N(c3ccc(Cl)cc3)C2=O)cn1 do in these assays?
CAL PDZ FP-1: 4.0; DYRK1A inh: 5.8; CAL PDZ FP-2: -0.8; Rtt109 Vps75: 63.7*

What do the screens show for `Cc1oc(-c2ccccc2F)nc1CS(=O)CC(=O)N1CCC2(CC1)OCCO2` (centres undefined)?
CAL PDZ FP-1: -1.1; DYRK1A inh: -2.3; CAL PDZ FP-2: -0.4; Rtt109 Vps75: 8.3; ALR H2O2 inh: 98.9*

How did CC(=O)O[C@H]1CC[C@@]2(C)C(=CC[C@@H]3[C@@H]2CC[C@]2(C)C(=O)CC[C@@H]32)C1 do in these assays?
CAL PDZ FP-1: 1.0; DYRK1A inh: -10.2; CAL PDZ FP-2: -0.9; Rtt109 Vps75: 8.4; ALR H2O2 inh: -5.0

How did COc1ccc(NC(=O)N2CCC3(CC2)OCCO3)cc1OC do in these assays?
CAL PDZ FP-1: -5.4; DYRK1A inh: -0.7; CAL PDZ FP-2: 0.4; Rtt109 Vps75: -0.1; ALR H2O2 inh: -13.5

Results for O=C1NC(=O)C(=Cc2cc3c(cc2[N+](=O)[O-])OCO3)C(=O)N1 ?
CAL PDZ FP-1: 3.9; DYRK1A inh: 0.6; CAL PDZ FP-2: 0.3; Rtt109 Vps75: 73.6*; ALR H2O2 inh: 38.0

How did Cc1ccc(-n2c(-c3cccs3)nc3ccccc3c2=O)cc1 do in these assays?
CAL PDZ FP-1: -1.7; DYRK1A inh: 8.3; CAL PDZ FP-2: 0.7; Rtt109 Vps75: 5.7; ALR H2O2 inh: 0.6

How did CCCCC1(CCC)C(=O)NC(=S)NC1=O do in these assays?
CAL PDZ FP-1: -3.3; DYRK1A inh: 0.8; CAL PDZ FP-2: 0.2; Rtt109 Vps75: -2.9

Results for O=C(Cc1ccc(N(CCCl)CCCl)cc1)NC(Cc1ccc(Cl)cc1)C(=O)O (centres undefined) ?
CAL PDZ FP-2: -1.4; Rtt109 Vps75: 10.8; ALR H2O2 inh: 98.4*

What do the screens show for `CNS(=O)(=O)c1ccc(-c2ccc(C=C3C(=O)NC(=O)NC3=O)o2)cc1`?
CAL PDZ FP-1: -3.6; DYRK1A inh: -3.4; CAL PDZ FP-2: 1.1; Rtt109 Vps75: 1.2; ALR H2O2 inh: 87.9*

How did O=c1[nH]c(=O)n(-c2ccccc2F)c(O)c1/C=C1\C=Nc2ccccc21 do in these assays?
CAL PDZ FP-1: -3.3; DYRK1A inh: -2.1; CAL PDZ FP-2: -1.9; Rtt109 Vps75: 0.2; ALR H2O2 inh: 95.9*

Results for C=CCn1c(O)c(C(CC)=NCCc2c[nH]c3ccccc23)c(=O)[nH]c1=O ?
DYRK1A inh: -4.6; CAL PDZ FP-2: 0.6; Rtt109 Vps75: -0.5; ALR H2O2 inh: 1.1

What do the screens show for `CCCCS(=O)(=O)N1CCN(C(=N)N[N+](=O)[O-])CC1`?
CAL PDZ FP-1: 3.7; DYRK1A inh: -1.3; CAL PDZ FP-2: 0.1; Rtt109 Vps75: 12.0; ALR H2O2 inh: -3.6

What do the screens show for `NC1=C([N+](=O)[O-])C(c2ccc3c(c2)OCO3)c2c(c3ccccc3oc2=O)O1` (centres undefined)?
ALR H2O2 inh: 44.6

Results for COC(=O)C1=C(c2ccc(OC(F)(F)F)cc2)C[C@@H]2CC[C@H]1N2C(=O)N1CCCC1 ?
CAL PDZ FP-1: -3.9; DYRK1A inh: 2.3; CAL PDZ FP-2: -1.2; Rtt109 Vps75: 17.0; ALR H2O2 inh: -3.4

How did NS(=O)(=O)c1ccc(-c2ccc(C=C3C(=O)NC(=O)NC3=O)o2)cc1 do in these assays?
CAL PDZ FP-1: -3.7; DYRK1A inh: 15.2; CAL PDZ FP-2: 0.4; Rtt109 Vps75: 0.2; ALR H2O2 inh: 97.5*

How did Cc1ccc2c(c1)C1C[N+](C)(CC(=O)c3ccc(Cl)cc3Cl)CCC1N2C(=O)c1ccc(F)cc1 (centres undefined) do in these assays?
CAL PDZ FP-2: -4.1; Rtt109 Vps75: 56.6*

What do the screens show for `Cc1oc(-c2ccc(Cl)cc2)nc1CS(=O)CC(=O)N1CCC2(CC1)OCCO2` (centres undefined)?
CAL PDZ FP-1: -3.6; DYRK1A inh: -3.3; CAL PDZ FP-2: -0.3; Rtt109 Vps75: 2.4; ALR H2O2 inh: 98.5*

What do the screens show for `N#C/C(N)=C(/N)C#N`?
CAL PDZ FP-1: -1.0; CAL PDZ FP-2: 0.6; Rtt109 Vps75: -2.8; ALR H2O2 inh: 98.5*

Screens from PubChem.
